pIC50: −log10 of the molar value. Converted amounts (≈) assume the structure as drawn. The source made the active and inactive calls. No cut-off for these calls is given here.
Assays:
Cytochrome P450 2C8 = biological target: T1, Cytochrome P450 2C8 (Homo sapiens, UniProt P10632); test: Inhibition of CYP2C8 in human liver microsomes in presence of NADPH by LC-MS/MS analysis; format: ADME
T1 sequence (P10632 whole entry): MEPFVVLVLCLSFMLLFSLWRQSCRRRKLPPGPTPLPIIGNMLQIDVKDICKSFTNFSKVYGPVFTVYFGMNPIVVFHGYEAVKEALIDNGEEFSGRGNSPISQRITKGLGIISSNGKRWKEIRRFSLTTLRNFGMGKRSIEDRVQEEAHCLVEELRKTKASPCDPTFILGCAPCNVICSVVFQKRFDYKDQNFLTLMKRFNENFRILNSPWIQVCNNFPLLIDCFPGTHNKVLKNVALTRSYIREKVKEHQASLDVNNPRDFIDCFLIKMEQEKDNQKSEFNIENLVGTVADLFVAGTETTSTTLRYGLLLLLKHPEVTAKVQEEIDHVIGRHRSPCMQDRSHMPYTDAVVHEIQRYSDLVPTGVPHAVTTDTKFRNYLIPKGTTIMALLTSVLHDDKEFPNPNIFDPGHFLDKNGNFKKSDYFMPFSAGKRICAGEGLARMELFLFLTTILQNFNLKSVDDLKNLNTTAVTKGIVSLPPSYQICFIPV

[1] = Chemical stability in PBS at pH 5.5 assessed as drug degradation after 10 hrs by HPLC-UV analysis; format: physicochemical; settings: read-out: Drug degradation
[2] = test system: Mycobacterium tuberculosis; test: Up-regulation of […] gene EF-Tu in Mycobacterium tuberculosis H37Rv at 2 times MIC90 after 4 hrs by microarray analysis; format: functional
Mus musculus [3] = test: Toxicity in BALB/c mouse assessed as change in spleen weight at 200 mg/kg, po qd administered via gavage after 10 days; format: organism-based; settings: in vivo, 240 h
Outline: (§1)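 Mice given one daily oral gavage dose of 200 mg/kg body weight for 10 days with daily behavioural monitoring (hippocratic screening); heart, lung, spleen, kidney and liver weights compared with controls by ANOVA and Dunnett's test, p < 0.05.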

[4] = test system: Mycobacterium tuberculosis; test: Growth inhibition of Mycobacterium tuberculosis H37Rv exposed to plasma from BALB/c mouse treated with 300 mg/kg, po administered through microemulsion vehicle as single oral dose per gavage after 2 hrs by Resazurin microtiter assay; format: functional; settings: read-out: GI
Outline: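 The microemulsion was 10% cholesterol, 10% phosphatidylcholine/sodium oleate/polyoxyl 40 hydrogenated castor oil (3:6:8) and 80% phosphate buffer pH 7.4. Plasma taken at 0.3, 1, 2 or 4 h was tested by REMA for % Mtb growth inhibition, and plasma level was estimated against the in-vitro REMA MIC.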

[5] = Apparent permeability from apical to basolateral side in human Caco2 cells by LC-MS/MS analysis; format: ADME, cell-based; settings: caco-2
Outline: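 Caco-2 monolayer permeability measured in both directions (apical-to-basolateral and basolateral-to-apical); result given as apparent permeability coefficient Papp in cm/s.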

[6] = Induction of nitric oxide release by Griess assay
Outline: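 Griess assay: chemical detection of nitrite ions in solution as indicator of nitric oxide release.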

Mus musculus [7] = test: Hepatotoxicity in BALB/c mouse assessed as change in alkaline phosphatase level in plasma at 200 mg/kg, po qd administered via gavage after 10 days; format: toxicity, organism-based; settings: in vivo, 240 h
[8] = n-Octanol/water partition coefficient, log P of the compound by HPLC analysis; format: physicochemical
Outline: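 Log P from n-octanol/water partition coefficient determined by HPLC method.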

[9] = test system: Mycobacterium tuberculosis; test: Antitubercular activity against Mycobacterium tuberculosis H37Rv ATCC 27294 infected in mouse J774A.1 cells at 1.46 to 23.86 ug/ml after 3 days relative to control; format: functional
Mus musculus [10] = test: Genotoxicity in Swiss mouse assessed as incidence of micronucleated peripheral blood reticulocytes at 50 to 500 mg/kg dosed via gavage by micronucleus assay; format: toxicity, organism-based; settings: in vivo, po
Mus musculus [11] = test: Toxicity in BALB/c mouse assessed as change in lung weight at 200 mg/kg, po qd administered via gavage after 10 days; format: organism-based; settings: in vivo, 240 h; outline: as §1
[12] = test system: Mycobacterium tuberculosis; test: Bactericidal activity against Mycobacterium tuberculosis H37Rv ATCC 27294 assessed as colony forming units at 41.24 uM after 48 hrs by time kill analysis; format: functional
Outline: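 Time–kill: H37Rv ATCC 27294 exposed to drug at 41.24 μM, alongside INH 0.72 μM, RMP 0.01 μM and MOX 0.88 μM; log10 CFU/mL followed over days. Counts are the mean of three independent assays, ± SD.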

[13] = test system: Mycobacterium tuberculosis; test: Antitubercular activity against Mycobacterium tuberculosis Erdman infected in BALB/c mouse at 200 mg/kg, po qd dosed via gavage starting at 10 days post-infection and terminated at 29 day post-infection for 5 consecutive days each week and measured 3 day wash-out period at 31 day-postinfection; format: functional, organism-based
Outline: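 Drug in cholesterol/phospholipid microemulsion was given by oral gavage (200 μL) once daily, 5 days/week, from day 10 to day 29 post-infection; n = 7/group. After a 3-day washout, lungs were homogenized in HBSS-Tween at day 31 and plated on Middlebrook 7H11 for CFU.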

Candida albicans = test: Antimicrobial activity against Candida albicans ATCC 10231 at 200 uM incubated for 48 hrs; format: functional
[14] = Stability of the compound in PBS assessed as parent compound remaining at pH 7.4 after 24 hrs by HPLC-UV analysis; format: physicochemical; settings: read-out: Stability
[15] = Stability of the compound in PBS assessed as parent compound remaining at pH 5.5 after 24 hrs by HPLC-UV analysis; format: physicochemical; settings: read-out: Stability
[16] = test system: Mycobacterium tuberculosis; test: Upregulation of ribosomal protein gene in Mycobacterium tuberculosis H37Rv at 2 times MIC90 after 4 hrs by microarray analysis; format: functional
Mus musculus [17] = test: Hepatotoxicity in BALB/c mouse assessed as change in liver morphology at 200 mg/kg, po qd administered via gavage after 10 days by hematoxylin and eosin staining based analysis; format: toxicity, organism-based; settings: in vivo, 240 h
Outline: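 BALB/c mice dosed orally by gavage once daily at 200 mg/kg; liver and kidney sections stained with H&E and examined for tissue morphology.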

Staphylococcus aureus = test: Antimicrobial activity against Staphylococcus aureus ATCC 29213 at 200 uM incubated for 16 hrs; format: functional
[18] = test system: Mycobacterium tuberculosis; test: Up-regulation of heat shock protein genes in Mycobacterium tuberculosis H37Rv at 2 times MIC after 4 hrs by microarray analysis; format: functional
[19] = test system: Mycobacterium tuberculosis; test: Antitubercular activity against Mycobacterium tuberculosis H37Rv ATCC 27294 in presence of 4% fetal bovine serum; format: functional
[20] = test system: Mycobacterium tuberculosis; test: Antitubercular activity against Mycobacterium tuberculosis H37Rv ATCC 27294 under acidic pH 6 condition; format: functional
Mus musculus [21] = test: Toxicity in BALB/c mouse assessed as behavioral parameter changes (hippocratic screening) at 200 mg/kg, po qd administered via gavage after 10 days; format: organism-based; settings: in vivo, 240 h; outline: as §1

O=C(N/N=C/c1ccc2no[n+]([O-])c2c1)c1ccncc1
pIC50 (Cytochrome P450 2C8): < 4.70 | degraded at 10 h [1]: 20% | Activity [2]: Active | Activity (Mus musculus [3]): Non-Toxic | inhibition in vivo at 300 mg/kg [4]: 76% | Papp [5]: 5.67 ×10⁻⁶ cm/s | Activity [6]: inactive | Activity (Mus musculus [7]): Non-Toxic | logP [8]: 1.5 | inhibition (INH) [9]: 90% | Activity (Mus musculus [10]): Non-Toxic | Activity (Mus musculus [11]): Non-Toxic | Activity [12]: 6.7 log10CFU/ml | Activity [13]: inactive | Activity (Candida albicans): inactive | remaining at 24 h [14]: 75% | remaining at 24 h [15]: 67% | Activity [16]: Active | Activity (Mus musculus [17]): Non-Toxic | Activity (Staphylococcus aureus): inactive | Activity [18]: inactive | MIC90 [19]: 9.81 µM | MIC90 [20]: 3.41 µM (≈ 0.966 µg/mL) | Activity (Mus musculus [21]): Non-Toxic
